Measured values published in ChEMBL document CHEMBL4145531, “Synthesis of novel Chlorin e6-curcumin conjugates as photosensitizers for photodynamic therapy against pancreatic carcinoma” (Eur J Med Chem, 2018).

Assays:
[1] = Induction of singlet oxygen production in DMSO assessed as DPBF absorption intensity (reference value: 100%); format: functional
Summary of the method: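 DPBF (50 µM in DMSO) was mixed with 1 µM photosensitizer in the dark. Samples were irradiated at 660 nm, 50 mW, 2 J/cm² for 40 s. Singlet oxygen was read as the decay of normalized DPBF absorbance at 418 nm relative to a DPBF-only control.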

[2] = Drug uptake in human AsPC1 cells at 5 uM after 3 to 24 hrs by FACS analysis; format: ADME, cell-based; settings: aspc1, 5 µM
Summary of the method: (§1)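 AsPC-1 cells (2 x 10^5) were seeded and kept in the dark at 37 °C for 24h. They were then incubated with 5 µM compound for 30 min to 24h. Cells were harvested by trypsin, washed three times in PBS and resuspended in PBS. Uptake was read as mean fluorescence intensity by FACS.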

[3] = Selectivity index, ratio of IC50 for dark toxicity in human PANC1 cells to IC50 for phototoxicity in human PANC1 cells; format: cell-based, PANC-1; settings: read-out: Ratio IC50
Summary of the method: (§2)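 The ratio is the dark-toxicity IC50 over the phototoxicity IC50 in the same cell line, both from 72h MTT. The dark arm received no light. The photo arm was irradiated at 660 nm, 50 mW, 9 J/cm² after 3h compound exposure.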

[4] = tested on: PANC-1; assay: Phototoxicity in human PANC1 cells assessed as reduction in cell viability preincubated for 3 hrs followed by 9 J/cm2 laser light irradiation and measured after 72 hrs by MTT assay; format: functional, cell-based; settings: PANC-1, light or radiation study
Summary of the method: (§3)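 Cells were seeded at 5.0 x 10^3 per well and incubated overnight at 37 °C. AsPC-1 was in RPMI-1640 and MIA PaCa-2/PANC-1 in DMEM, with 10% FBS. Cells took up compound for 3h, then received 660 nm laser light (50 mW, 9 J/cm²).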

[5] = Dark toxicity in human PANC1 cells assessed as reduction in cell viability after 72 hrs by MTT assay; format: cell-based, PANC-1
Summary of the method: (§4)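 AsPC-1 cells were grown in RPMI-1640, and MIA PaCa-2 and PANC-1 in DMEM, each with 10% FBS and 1% penicillin/streptomycin. 5.0 x 10^3 cells were seeded and left overnight at 37 °C. They were exposed to 0-300 µM compound for 3h without laser irradiation, then held 72h in the dark at 37 °C, 5% CO₂. Viability was read by MTT.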

[6] = Dark toxicity in human MIAPaCa2 cells assessed as reduction in cell viability after 72 hrs by MTT assay; format: cell-based, MIA PaCa-2; summary of the method: as §4
[7] = tested on: MIA PaCa-2; assay: Phototoxicity in human MIAPaCa2 cells assessed as reduction in cell viability preincubated for 3 hrs followed by 9 J/cm2 laser light irradiation and measured after 72 hrs by MTT assay; format: functional, cell-based; settings: MIA PaCa-2, light or radiation study; summary of the method: as §3
[8] = Solubility of the compound in 2% DMSO/98% de-ionized water at 7.7 uM; format: physicochemical; settings: buffer
[9] = tested on: ASPC1; assay: Phototoxicity in human AsPC1 cells assessed as reduction in cell viability preincubated for 3 hrs followed by 9 J/cm2 laser light irradiation and measured after 72 hrs by MTT assay; format: functional, cell-based; settings: ASPC1, light or radiation study; summary of the method: as §3
[10] = Dark toxicity in human AsPC1 cells assessed as reduction in cell viability after 72 hrs by MTT assay; format: cell-based; summary of the method: as §4
[11] = Selectivity index, ratio of IC50 for dark toxicity in human MIAPaCa2 cells to IC50 for phototoxicity in human MIAPaCa2 cells; format: cell-based, MIA PaCa-2; settings: read-out: Ratio IC50; summary of the method: as §2
[12] = Selectivity index, ratio of IC50 for dark toxicity in human AsPC1 cells to IC50 for phototoxicity in human AsPC1 cells; format: cell-based; settings: read-out: Ratio IC50; summary of the method: as §2
[13] = Drug uptake in human AsPC1 cells at 5 uM by FACS analysis; format: ADME, cell-based; settings: aspc1, 5 µM, TDE = time-dependent effect; summary of the method: as §1
[14] = Solubility of the compound in 2% DMSO/98% de-ionized water at 8.7 uM; format: physicochemical; settings: buffer

| Structure (SMILES) | Activity [1] | Drug uptake [2] | selectivity ratio [3] | IC50 [4] | IC50 at 72 h [5] | IC50 at 72 h [6] | IC50 [7] | solubility [8] | IC50 [9] | IC50 at 72 h [10] | selectivity ratio [11] | selectivity ratio [12] | Drug uptake [13] | solubility [14] |
| --- | --- | --- | --- | --- | --- | --- | --- | --- | --- | --- | --- | --- | --- | --- |
| CN(C)c1ccc2nc3ccc(=[N+](C)C)cc-3sc2c1 | 33.9% | – | – | – | – | – | – | – | – | – | – | – | – | – |
| C=Cc1c(C)c2cc3nc(c(CC(=O)OC)c4[nH]c(cc5nc(cc1[nH]2)C(C)=C5CC)c(C)c4C(=O)NCCCOCCOCCOCCCNC(=O)CCCC(=O)Oc1ccc(/C=C/C(=O)CC(=O)/C=C/c2ccc(O)c(OC)c2)cc1OC)C(CCC(=O)OC)C3C (configuration not stated) | 12.3% | Active | > 19.1 | 15.7 µM | > 300 µM | > 300 µM | 4.64 µM | Soluble | 5.93 µM | 193 µM | > 64.7 | 32.5 | Tde | – |
| C=Cc1c(C)c2cc3nc(c(CC(=O)OC)c4[nH]c(cc5nc(cc1[nH]2)C(C)=C5CC)c(C)c4C(=O)NCCCNC(=O)CCCC(=O)Oc1ccc(/C=C/C(=O)CC(=O)/C=C/c2ccc(O)c(OC)c2)cc1OC)C(CCC(=O)OC)C3C (configuration not stated) | 7.39% | Active | > 65.5 | 4.58 µM | > 300 µM | 200 µM | 4.2 µM | – | 5.74 µM | > 300 µM | 47.6 | > 52.3 | Tde | Soluble |
